Screening results: PubChem, several laboratories
Rows were chosen to be rich in hits. Some 5.6% of all compounds tested hit in one or more screens of this group.
CHOP UPR activ: activators of apoptotic arm of unfolded protein response (CHOP) | activation, % at 10 µM | CHO-CHOP luciferase reporter, UPR activation, luminescence; percent of tunicamycin response over DMSO baseline | 330,000 compounds, 0.34% hits;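 active means at 10 µM dose, activation of 40% or more, normalized to positive control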
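Dosing – one dose, 10 µM in 0.5% DMSO · System – CHO-CHOP cells, stable luciferase reporter of PERK-eIF2a-CHOP signalling · Input – 500 cells/well · Control set – tunicamycin 10 µg/mL final as positive, DMSO-only wells as negative · Timing – 6 h compound treatment, 37 °C · Measure – % activation vs tunicamycin · Technique – luminescence read with Steady-Glo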
XBP1 UPR activ: adaptive UPR (XBP1) activation; 330,000 compounds, 0.33% hits; activation, % at 20 µM; AID 463104; CHO-XBP1 luciferase reporter, IRE1-XBP1 UPR activation, luminescence; percent of tunicamycin response, DMSO as zero;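 active means versus positive control, 20 µM dose yields 30% or more activation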
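Test system: CHO-XBP1 luciferase reporter cells | Buffer or medium: Serum-containing F12 medium, 10% FBS | Schedule: 6 h compound exposure at 37 °C, 5% CO2 | Detection: Steady-Glo luciferase glow luminescence, 10 min after reagent addition | Read-out basis: Activation, % of tunicamycin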
MPTP inh: blocks calcium-induced mitochondrial swelling; isolated mouse mitochondria, Ca2+ swelling absorbance, 30 min; inhibition, % at 10 µM; 360,000 compounds, 1.4% hits;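 active means inhibition of 50% or more, scaled per plate between neutral and stimulator controls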
aDG glyco up: alpha-DG glycosylation activation; Pro5-aDG cells, alpha-DG glycosylation AlphaScreen (IIH6); 0% Pro5, 100% B10-LARGE cell signal; activation, % at 10 µM; 360,000 compounds, 0.22% hits;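 active means activation of at least 8% versus controls, or a plate z-score of at least 8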;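 further: Pro5 are CHO cells carrying HIG-tagged alpha-DG that lacks glycosylation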
CHOP inh: inhibitors of CHOP induction in ER stress response. CHO-K1 CHOP-promoter luciferase, tunicamycin-induced, 15-18 h. inhibition, % at 10 µM. 220,000 compounds, 3.8% hits. AID 2732;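 active means compounds that reduced the stress-induced luciferase reporter signal by more than about 70% of percent inhibition, limit read from the data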
GRIN3A LBD mod: modulates the human NR3A ligand-binding domain; 340,000 compounds, 2.5% hits; NR3A LBD differential scanning fluorimetry, Tm shift; 0% = protein alone, 100% = glycine-bound protein; Tm shift relative to glycine control, % at 25 µM;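 active means melting temperature shift of at least 10% of the positive control shift, at one fixed dose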
Hits are given with their value.

OC1c2cc(Cl)cc(Cl)c2N=C2CCCN21 (stereo not given) was read as MPTP inh inactive and aDG glyco up inactive.
Cc1ccc(NC(=O)Cn2nnc(C(=O)NCc3ccc(Cl)cc3)c2N)cc1F was read as CHOP UPR activ inactive, XBP1 UPR activ inactive, MPTP inh inactive, aDG glyco up inactive and GRIN3A LBD mod 13.
For COCCn1c(=NC(=O)CN2C(=O)CCC2=O)sc2cc(S(N)(=O)=O)ccc21 the results were CHOP UPR activ inactive, XBP1 UPR activ inactive, MPTP inh inactive, aDG glyco up inactive, CHOP inh inactive and GRIN3A LBD mod inactive.
COC(=O)c1ccc(C(=O)Nc2nc3cc(N)c(C)cc3s2)cc1 was read as CHOP UPR activ inactive, XBP1 UPR activ inactive, MPTP inh inactive, aDG glyco up inactive and GRIN3A LBD mod 36.1.
For CC1(C)c2[nH]c3ccccc3c2C[C@H]2C(=O)N(Cc3ccc(F)cc3)C(=O)N21 the results were CHOP UPR activ inactive, XBP1 UPR activ inactive, MPTP inh inactive, aDG glyco up inactive and GRIN3A LBD mod inactive.
COc1cccc(NC(=O)CSc2nc(O)c(C)c(=O)n2-c2ccc(C)cc2)c1 was read as CHOP UPR activ inactive, XBP1 UPR activ inactive, MPTP inh inactive, aDG glyco up inactive and GRIN3A LBD mod inactive.
Screening CC(=O)Nc1ccc2nc(NC(=O)COc3ccccc3C)sc2c1 returned CHOP UPR activ inactive, XBP1 UPR activ inactive, MPTP inh inactive, aDG glyco up inactive, CHOP inh inactive and GRIN3A LBD mod 23.
`O=C(Nc1cccnc1)c1ccc([N+](=O)[O-])s1` gave CHOP UPR activ inactive, XBP1 UPR activ inactive, MPTP inh inactive, aDG glyco up 9.7 and GRIN3A LBD mod inactive.
`COC(=O)c1cc2ccsc2n1Cc1ccccc1F` gave CHOP UPR activ inactive, XBP1 UPR activ inactive, MPTP inh inactive, aDG glyco up inactive, CHOP inh inactive and GRIN3A LBD mod 17.
For O=S(=O)(NCCOCC(F)(F)C(F)F)c1ccc2oc3ccccc3c2c1 the results were CHOP UPR activ inactive, XBP1 UPR activ inactive, MPTP inh inactive, aDG glyco up inactive, CHOP inh 85 and GRIN3A LBD mod inactive.
COc1ccc(C(=O)C2CCN(CC(=O)Nc3ccc(C)cc3)CC2)cc1 was read as CHOP UPR activ inactive, XBP1 UPR activ inactive, MPTP inh inactive, aDG glyco up inactive and GRIN3A LBD mod inactive.
For CN(CCO)c1ccc2c(c1)OC[C@@H](Cc1ccccc1)NS2(=O)=O the results were MPTP inh inactive and aDG glyco up inactive.
C=CCNC(=O)c1ccsc1N was read as MPTP inh inactive and aDG glyco up inactive.
Cc1c(Cl)cccc1NC(=O)Nc1ccc(C(N)=O)cc1 was read as CHOP UPR activ inactive, XBP1 UPR activ inactive, MPTP inh inactive, aDG glyco up inactive, CHOP inh inactive and GRIN3A LBD mod 11.
Screening COc1ccc(CC(=O)Nc2ccc(F)c(F)c2F)cc1S(=O)(=O)N1CCOCC1 returned CHOP UPR activ inactive, XBP1 UPR activ inactive, MPTP inh inactive, aDG glyco up inactive and GRIN3A LBD mod inactive.
For Cc1cnc(C(=O)OCC(=O)Nc2ccc(Br)c(C)c2)cn1 the results were CHOP UPR activ inactive, XBP1 UPR activ inactive, MPTP inh inactive, aDG glyco up inactive and GRIN3A LBD mod 12.
Cc1cc(NC(=O)Nc2ccc(Cl)cc2)n(C)n1 was read as CHOP UPR activ inactive, XBP1 UPR activ inactive, MPTP inh inactive, aDG glyco up inactive and GRIN3A LBD mod inactive.
For Cc1ccc2c(=O)n3c(nc2c1)C(C)NC(=O)c1cccnc1-3 (stereo not given) the results were MPTP inh inactive and aDG glyco up inactive.
Cc1nn(C(=O)CNS(=O)(=O)c2ccccc2)c(C)c1Sc1ccc(Cl)cc1 was read as CHOP UPR activ inactive, XBP1 UPR activ inactive, MPTP inh inactive, aDG glyco up inactive, CHOP inh 82 and GRIN3A LBD mod inactive.
For COc1ccc(NS(=O)(=O)c2ccc(Br)cc2)cn1 the results were CHOP UPR activ inactive, XBP1 UPR activ inactive, MPTP inh inactive, aDG glyco up inactive and GRIN3A LBD mod inactive.
`CCOC(=O)c1[nH]c(COC(=O)c2ccccc2NC(=O)c2ccco2)c(C(=O)OCC)c1C` gave CHOP UPR activ inactive, XBP1 UPR activ inactive, MPTP inh inactive, aDG glyco up inactive, CHOP inh 81 and GRIN3A LBD mod inactive.
`COc1ccc(Cl)cc1NC(=O)c1nnn(CC(=O)Nc2ccc3c(c2)OCO3)c1N` gave CHOP UPR activ inactive, XBP1 UPR activ inactive, MPTP inh inactive, aDG glyco up inactive and GRIN3A LBD mod 20.
COc1cccc(NC(=O)c2ccccc2N2C(=O)C3C4C=CC(C5CC45)C3C2=O)c1 (stereo not given) was read as CHOP UPR activ inactive, XBP1 UPR activ inactive, MPTP inh inactive, aDG glyco up inactive and GRIN3A LBD mod inactive.
For CC(C)(C)c1ccc(CC(=O)N2CCC2(C)C(=O)NCCC#N)cc1 (stereo not given) the results were MPTP inh inactive and aDG glyco up inactive.
For CCC(C(=O)N1CCOCC1)n1nc(C)n2c(cc3cc(C)ccc32)c1=O (stereo not given) the results were CHOP UPR activ inactive, XBP1 UPR activ inactive, MPTP inh inactive, aDG glyco up inactive and GRIN3A LBD mod 10.8.
CCCN(CC(=O)Nc1ccccc1C)C(=O)CCCc1c[nH]c2ccccc12 was read as CHOP UPR activ inactive, XBP1 UPR activ inactive, MPTP inh inactive, aDG glyco up inactive and GRIN3A LBD mod inactive.
For COc1ccc(Br)cc1C(=O)Nc1ccc(NC(=O)c2ccco2)cc1 the results were CHOP UPR activ inactive, XBP1 UPR activ inactive, MPTP inh inactive, aDG glyco up inactive, CHOP inh inactive and GRIN3A LBD mod 17.6.
For O=C(Nc1ccc(Nc2ccccc2)cc1)c1ccc(F)cc1 the results were CHOP UPR activ inactive, XBP1 UPR activ inactive, MPTP inh inactive, aDG glyco up inactive and GRIN3A LBD mod 15.
`N#Cc1cccc(NC(=O)CSc2nnc(-c3n[nH]c4ccccc34)o2)c1` gave CHOP UPR activ inactive, XBP1 UPR activ inactive, MPTP inh inactive, aDG glyco up inactive, CHOP inh inactive and GRIN3A LBD mod 71.
Screening COc1ccc(-c2oc(NC(=O)CSc3ncn[nH]3)c(C#N)c2-c2ccc(OC)cc2)cc1 returned CHOP UPR activ inactive, XBP1 UPR activ inactive, MPTP inh inactive, aDG glyco up inactive, CHOP inh inactive and GRIN3A LBD mod inactive.
O=C(CSc1ncnc2c1oc1ccccc12)Nc1cccc(C(F)(F)F)c1 was read as CHOP UPR activ inactive, XBP1 UPR activ inactive, MPTP inh inactive, aDG glyco up inactive, CHOP inh 79 and GRIN3A LBD mod inactive.
Screening COc1cccc(NC(=O)Cn2nnc(C(=O)Nc3cc(Cl)ccc3OC)c2N)c1 returned CHOP UPR activ inactive, XBP1 UPR activ inactive, MPTP inh inactive, aDG glyco up inactive and GRIN3A LBD mod 25.
